The record followed here is BindingDB's records for doi:10.1021/jm970235u (Takeda Chemical Industries, 1998).

Peptide text beside a SMILES is read from it.

The term IC50 denotes the concentration at which inhibition is half-maximal.

In the test the target is Integrin alpha-IIb/beta-3 (Homo sapiens, UniProt P08514+P05106). Kind of test: Concentration required to inhibit adenosine diphosphate (ADP) induced aggregation of human platelets by 50% in vitro. The gist of the method: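 PRP obtained by centrifugation and adjusted to […]. PRP stirred at 1000 rpm and prewarmed 2 min at 37 °C with compound. Submaximal ADP added; light-transmittance aggregometry.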
Integrin alpha-IIb/beta-3, sequence (P05106 27-788 limits assumed): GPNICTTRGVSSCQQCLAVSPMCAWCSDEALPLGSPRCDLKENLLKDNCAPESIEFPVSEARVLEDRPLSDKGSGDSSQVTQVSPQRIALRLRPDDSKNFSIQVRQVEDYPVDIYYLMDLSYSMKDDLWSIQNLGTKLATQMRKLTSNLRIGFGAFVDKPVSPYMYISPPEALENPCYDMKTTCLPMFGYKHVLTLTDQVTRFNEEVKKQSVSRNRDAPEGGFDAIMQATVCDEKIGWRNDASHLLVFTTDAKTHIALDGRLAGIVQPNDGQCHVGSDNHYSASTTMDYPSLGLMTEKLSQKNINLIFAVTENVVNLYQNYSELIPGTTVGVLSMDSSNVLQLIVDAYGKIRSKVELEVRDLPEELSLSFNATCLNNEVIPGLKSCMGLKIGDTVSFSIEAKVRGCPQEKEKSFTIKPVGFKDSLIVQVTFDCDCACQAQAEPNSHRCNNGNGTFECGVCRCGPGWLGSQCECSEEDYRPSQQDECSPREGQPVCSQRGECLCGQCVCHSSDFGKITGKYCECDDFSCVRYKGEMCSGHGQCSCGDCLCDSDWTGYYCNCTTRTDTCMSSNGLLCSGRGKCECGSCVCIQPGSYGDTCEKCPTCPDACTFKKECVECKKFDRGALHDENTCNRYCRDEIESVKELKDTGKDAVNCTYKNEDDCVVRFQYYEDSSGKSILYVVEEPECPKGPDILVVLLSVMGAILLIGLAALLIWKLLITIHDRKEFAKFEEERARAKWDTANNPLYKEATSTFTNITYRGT
Integrin alpha-IIb/beta-3, sequence (P08514 32-887 limits assumed): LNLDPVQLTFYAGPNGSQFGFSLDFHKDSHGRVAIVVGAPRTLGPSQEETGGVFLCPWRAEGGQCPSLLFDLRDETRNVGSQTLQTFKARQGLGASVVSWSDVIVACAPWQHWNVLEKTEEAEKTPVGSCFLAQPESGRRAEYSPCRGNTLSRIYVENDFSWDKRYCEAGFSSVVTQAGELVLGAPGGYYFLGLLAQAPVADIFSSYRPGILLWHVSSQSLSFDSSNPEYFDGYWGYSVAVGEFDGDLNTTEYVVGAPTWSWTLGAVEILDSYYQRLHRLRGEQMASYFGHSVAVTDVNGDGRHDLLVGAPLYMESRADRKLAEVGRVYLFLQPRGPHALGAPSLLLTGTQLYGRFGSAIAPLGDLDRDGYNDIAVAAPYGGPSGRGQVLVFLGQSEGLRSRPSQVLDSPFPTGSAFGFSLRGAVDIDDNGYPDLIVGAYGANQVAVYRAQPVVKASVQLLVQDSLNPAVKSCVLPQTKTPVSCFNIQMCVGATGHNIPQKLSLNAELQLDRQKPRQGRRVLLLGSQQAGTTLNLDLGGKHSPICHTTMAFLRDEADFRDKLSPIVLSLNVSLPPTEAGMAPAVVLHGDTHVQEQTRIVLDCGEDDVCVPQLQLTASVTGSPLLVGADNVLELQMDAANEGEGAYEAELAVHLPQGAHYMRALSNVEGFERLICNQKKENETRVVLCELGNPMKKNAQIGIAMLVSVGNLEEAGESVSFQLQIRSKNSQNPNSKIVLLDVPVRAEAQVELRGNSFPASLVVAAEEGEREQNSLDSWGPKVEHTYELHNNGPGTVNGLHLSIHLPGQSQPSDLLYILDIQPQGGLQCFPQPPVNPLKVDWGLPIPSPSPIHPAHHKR
Integrin alpha-IIb/beta-3, sequence (P08514 891-1039 limits assumed): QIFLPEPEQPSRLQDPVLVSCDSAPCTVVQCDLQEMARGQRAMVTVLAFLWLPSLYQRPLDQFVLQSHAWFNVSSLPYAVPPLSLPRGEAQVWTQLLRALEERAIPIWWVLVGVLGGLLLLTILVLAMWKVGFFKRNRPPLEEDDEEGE
`COC(=O)C[C@H]1C(=O)N(CC(=O)O)CCN1C(=O)CNC(=O)c1ccc(CCN)cc1` [((S)-4-{2-[4-(2-Amino-ethyl)-benzoylamino]-acetyl}-3-methoxycarbonylmethyl-2-oxo-piperazin-1-yl)-acetic acid] gave an IC50 of 78 nM. The value for `NC(N)=NCCC[C@H](N)C(=O)NCC(=O)N[C@@H](CC(=O)O)C(=O)N[C@@H](Cc1ccccc1)C(=O)O` [(R)-3-[2-((S)-2-Amino-5-guanidino-pentanoylamino)-acetylamino]-N-((S)-1-carboxy-2-phenyl-ethyl)-succinamic acid] (H-RGDF-OH) was 48000 nM; that for `N=C(N)c1cccc(C(=O)NCC(=O)N2CCN(CC(=O)O)C(=O)[C@@H]2CC(=O)O)c1` [{(S)-1-[2-(3-Carbamimidoyl-benzoylamino)-acetyl]-4-carboxymethyl-3-oxo-piperazin-2-yl}-acetic acid] was 13000 nM.

As for `CN(C)C(N)=Nc1ccc(C(=O)NCC(=O)N2CCN(CC(=O)O)C(=O)[C@@H]2CC(=O)O)cc1` [((S)-4-Carboxymethyl-1-{2-[4-(N',N'-dimethyl-guanidino)-benzoylamino]-acetyl}-3-oxo-piperazin-2-yl)-acetic acid], half-maximal inhibition (IC50) required 11000 nM. The result for `N=C(N)c1ccc(C(=O)NCC(=O)N2CCN(CC(=O)O)C(=O)C2)cc1` [{4-[2-(4-Carbamimidoyl-benzoylamino)-acetyl]-2-oxo-piperazin-1-yl}-acetic acid] reads 94 nM; that for `COC(=O)C[C@@H]1C(=O)N(CC(=O)O)CCN1C(=O)CNC(=O)c1ccc(C(=N)N)cc1` [{(R)-4-[2-(4-Carbamimidoyl-benzoylamino)-acetyl]-3-methoxycarbonylmethyl-2-oxo-piperazin-1-yl}-acetic acid], 580 nM. The result for `N=C(N)N1CCC(C(=O)NCC(=O)N2CCN(CC(=O)O)C(=O)[C@@H]2CC(=O)O)CC1` [((S)-1-{2-[(1-Carbamimidoyl-piperidine-4-carbonyl)-amino]-acetyl}-4-carboxymethyl-3-oxo-piperazin-2-yl)-acetic acid] reads 800 nM. The value for `N=C(N)c1ccc(C(=O)NCC(=O)N2CCN(CC(=O)O)C(=O)[C@@H]2CCC(=O)O)cc1` [3-{(S)-1-[2-(4-Carbamimidoyl-benzoylamino)-acetyl]-4-carboxymethyl-3-oxo-piperazin-2-yl}-propionic acid] was 52 nM. In turn, `N=C(N)c1ccc(C(=O)NCC(=O)N2CCN(CC(=O)O)C(=O)[C@@H]2CC(=O)O)cc1` displayed an IC50 of 110 nM. With `COC(=O)CC[C@H]1C(=O)N(CC(=O)O)CCN1C(=O)CNC(=O)c1ccc(C(=N)N)cc1` [3-{(S)-1-[2-(4-Carbamimidoyl-benzoylamino)-acetyl]-4-carboxymethyl-3-oxo-piperazin-2-yl}-propionic acid methyl ester], the IC50 was determined as 90 nM. The value for `N=C(N)NCc1ccc(C(=O)NCC(=O)N2CCN(CC(=O)O)C(=O)[C@@H]2CC(=O)O)cc1` [{(S)-4-Carboxymethyl-1-[2-(4-guanidinomethyl-benzoylamino)-acetyl]-3-oxo-piperazin-2-yl}-acetic acid] was 560 nM; that for `COC(=O)CN1CCN(C(=O)CNC(=O)c2ccc(C(=N)N)cc2)[C@@H](CC(=O)O)C1=O` [{(S)-1-[2-(4-Carbamimidoyl-benzoylamino)-acetyl]-4-methoxycarbonylmethyl-3-oxo-piperazin-2-yl}-acetic acid] was 2600 nM. The value for `NCCc1ccc(C(=O)NCC(=O)N2CCN(CC(=O)O)C(=O)[C@@H]2CC(=O)O)cc1` [((S)-1-{2-[4-(2-Amino-ethyl)-benzoylamino]-acetyl}-4-carboxymethyl-3-oxo-piperazin-2-yl)-acetic acid] was 130 nM; that for `N=C(N)c1ccc(C(=O)NCC(=O)N2CCN([C@@H](Cc3ccccc3)C(=O)O)C(=O)[C@@H]2CC(=O)O)cc1` [(S)-2-{(S)-4-[2-(4-Carbamimidoyl-benzoylamino)-acetyl]-3-carboxymethyl-2-oxo-piperazin-1-yl}-3-phenyl-propionic acid] was 4100 nM. The result for `N=C(N)NCC1CCC(C(=O)NCC(=O)N2CCN(CC(=O)O)C(=O)[C@@H]2CC(=O)O)CC1` (stereo partly drawn) [((S)-4-Carboxymethyl-1-{2-[(4-guanidinomethyl-cyclohexanecarbonyl)-amino]-acetyl}-3-oxo-piperazin-2-yl)-acetic acid] reads 1100 nM; that for `N=C(N)c1ccc(C(=O)NCC(=O)N2CCN(CC(=O)O)C(=O)[C@@H]2Cc2ccccc2)cc1` [{(S)-3-Benzyl-4-[2-(4-carbamimidoyl-benzoylamino)-acetyl]-2-oxo-piperazin-1-yl}-acetic acid], 110 nM. In the case of `N=C(N)NCCCCC(=O)NCC(=O)N1CCN(CC(=O)O)C(=O)[C@@H]1CC(=O)O` [{(S)-4-Carboxymethyl-1-[2-(5-guanidino-pentanoylamino)-acetyl]-3-oxo-piperazin-2-yl}-acetic acid], the IC50 was found to be 3600 nM. `NCCc1ccc(C(=O)NCC(=O)N2CCN(CC(=O)O)C(=O)[C@@H]2CCC(=O)O)cc1` [3-((S)-1-{2-[4-(2-Amino-ethyl)-benzoylamino]-acetyl}-4-carboxymethyl-3-oxo-piperazin-2-yl)-propionic acid] returned a half-inhibitory concentration (IC50) of 110 nM. Turning to `C[C@@H](C(=O)O)N1CCN(C(=O)CNC(=O)c2ccc(C(=N)N)cc2)[C@@H](CC(=O)O)C1=O` [(S)-2-{(S)-4-[2-(4-Carbamimidoyl-benzoylamino)-acetyl]-3-carboxymethyl-2-oxo-piperazin-1-yl}-propionic acid], inhibition was half-maximal at 1500 nM (IC50). The value for `N=C(N)c1ccc(CC(=O)NCC(=O)N2CCN(CC(=O)O)C(=O)[C@@H]2CC(=O)O)cc1` [((S)-1-{2-[2-(4-Carbamimidoyl-phenyl)-acetylamino]-acetyl}-4-carboxymethyl-3-oxo-piperazin-2-yl)-acetic acid] was 1200 nM; that for `CN(C)CCc1ccc(C(=O)NCC(=O)N2CCN(CC(=O)O)C(=O)[C@@H]2CCC(=O)O)cc1` [3-((S)-4-Carboxymethyl-1-{2-[4-(2-dimethylamino-ethyl)-benzoylamino]-acetyl}-3-oxo-piperazin-2-yl)-propionic acid] was 2500 nM; that for `N=C(N)c1ccc(C(=O)NCC(=O)N2CCN(CC(N)=O)C(=O)[C@@H]2CC(=O)O)cc1` [{(S)-1-[2-(4-Carbamimidoyl-benzoylamino)-acetyl]-4-carbamoylmethyl-3-oxo-piperazin-2-yl}-acetic acid] was 30000 nM. The value for `COC(=O)CC[C@H]1C(=O)N(CC(=O)O)CCN1C(=O)CNC(=O)c1ccc(CCN(C)C)cc1` [3-((S)-4-Carboxymethyl-1-{2-[4-(2-dimethylamino-ethyl)-benzoylamino]-acetyl}-3-oxo-piperazin-2-yl)-propionic acid methyl ester] was 2300 nM; that for `COC(=O)CC[C@H]1C(=O)N(CC(=O)O)CCN1C(=O)CNC(=O)c1ccc(CCN)cc1` [3-((S)-1-{2-[4-(2-Amino-ethyl)-benzoylamino]-acetyl}-4-carboxymethyl-3-oxo-piperazin-2-yl)-propionic acid methyl ester] was 120 nM. The value for `N=C(N)c1ccc(C(=O)NCC(=O)N2CCN(CCC(=O)O)C(=O)[C@@H]2CC(=O)O)cc1` [3-{(S)-4-[2-(4-Carbamimidoyl-benzoylamino)-acetyl]-3-carboxymethyl-2-oxo-piperazin-1-yl}-propionic acid] was 30000 nM; that for `NC(N)=Nc1ccc(C(=O)NCC(=O)N2CCN(CC(=O)O)C(=O)[C@@H]2CC(=O)O)cc1` [{(S)-4-Carboxymethyl-1-[2-(4-guanidino-benzoylamino)-acetyl]-3-oxo-piperazin-2-yl}-acetic acid] was 350 nM. The compound `N=C(N)c1ccc(C(=O)NCC(=O)N2CCN(CC(=O)O)C(=O)[C@@H]2CC(N)=O)cc1` [{(S)-4-[2-(4-Carbamimidoyl-benzoylamino)-acetyl]-3-carbamoylmethyl-2-oxo-piperazin-1-yl}-acetic acid] displayed an IC50 of 740 nM. `NCCc1ccc(C(=O)NCC(=O)N2CCN(CC(=O)O)C(=O)C2)cc1` [(4-{2-[4-(2-Amino-ethyl)-benzoylamino]-acetyl}-2-oxo-piperazin-1-yl)-acetic acid] registered an IC50 of 150 nM. In the case of `NCCCc1ccc(C(=O)NCC(=O)N2CCN(CC(=O)O)C(=O)[C@@H]2CC(=O)O)cc1` [((S)-1-{2-[4-(3-Amino-propyl)-benzoylamino]-acetyl}-4-carboxymethyl-3-oxo-piperazin-2-yl)-acetic acid], the IC50 worked out at 1030 nM.
